From PubChem BioAssay
ABCB1 block – human ABCB1 inhibition, ABCG2 as counter-screen | P08183 | CCRF-Adr cells, JC-1 efflux, flow cytometry | inhibition, % at 6.6 µM | actives 0.067% (n = 190,000); in the data active = inhibition above about 40%;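 also: 0% = vehicle and 100% = reference inhibitor; higher value means more JC-1 retained so stronger ABCB1 efflux block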
WT yeast gro inh – growth inhibition of WT yeast, mitochondrial fusion screen; inhibition, % at 10 µM; mitochondrial fusion phenotypic screen, WT strain; actives 2.1% (n = 190,000); in the data active = inhibition above about 58%; tested in S. cerevisiae
Lmaj promast – Leishmania major promastigote growth inhibition; Leishmania major promastigotes, resazurin fluorescence viability; inhibition, % at 10 µM; actives 9% (n = 200,000); in the data active = inhibition above about 50%;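 also: promastigotes grown with compound for 44 hours at 28 °C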
ABCG2 inh – inhibitors of human ABCG2 transporter, ABCB1 counter-screen. Q9UNQ0. IgMXP3 cells, JC-1 efflux, flow cytometry. inhibition, % at 6.6 µM. actives 0.1% (n = 190,000);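 active = inhibition above 80%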;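 also: 0% = DMSO and 100% = nicardipine control wells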
Target sequence (Q9UNQ0 whole entry, looked up): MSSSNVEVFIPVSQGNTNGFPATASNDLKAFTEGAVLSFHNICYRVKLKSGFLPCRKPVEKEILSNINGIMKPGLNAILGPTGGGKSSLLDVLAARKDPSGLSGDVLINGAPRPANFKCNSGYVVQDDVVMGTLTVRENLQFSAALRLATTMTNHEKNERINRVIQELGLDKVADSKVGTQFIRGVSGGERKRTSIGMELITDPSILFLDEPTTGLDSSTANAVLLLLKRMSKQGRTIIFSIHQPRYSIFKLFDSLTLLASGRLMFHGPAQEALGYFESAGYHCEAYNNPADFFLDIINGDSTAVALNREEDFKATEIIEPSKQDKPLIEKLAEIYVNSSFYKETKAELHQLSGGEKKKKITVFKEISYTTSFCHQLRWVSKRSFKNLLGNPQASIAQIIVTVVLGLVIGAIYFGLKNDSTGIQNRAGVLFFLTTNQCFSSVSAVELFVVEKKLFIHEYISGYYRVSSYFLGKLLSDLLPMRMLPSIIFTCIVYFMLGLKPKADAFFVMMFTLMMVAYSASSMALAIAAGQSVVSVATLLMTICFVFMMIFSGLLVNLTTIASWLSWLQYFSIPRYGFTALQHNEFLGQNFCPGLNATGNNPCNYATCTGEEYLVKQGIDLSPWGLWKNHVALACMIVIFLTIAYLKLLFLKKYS
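Test system: ABCG2 IgMXP3 and barcoded ABCB1 CCRF-Adr cell mix; Schedule: cells with compound and JC-1, 10 min at 25 °C, rotating, no wash; Technique: flow cytometry of retained JC-1 fluorescence; Measure: % inhibition of efflux relative to nicardipine and DMSO; Controls: nicardipine high and DMSO low controls.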
RAM network inh – inhibitors of the yeast RAM network. S. cerevisiae dse1pr::URA3 reporter, 5-FOA growth OD615, 2 d; analog-sensitive cbk1-as2 kinase mutant strain. inhibition, % at 50 µM. actives 1.8% (n = 190,000). AID 868;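 active = inhibition above a set limit, 3 SD over mean compound inhibition, cut at about 8.4% in these data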;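 also: 0% = DMSO-only wells with no growth and 100% = 10 µM 1-NA-PP1 full growth; inhibition rescues growth on 5-FOA so higher OD means more RAM inhibition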
An asterisk follows results filed as active; . = not tested or not shown. Sampled rows, rich in hits. Any-hit rate of the full collection: about 12%.

SMILES	ABCB1 block	WT yeast gro inh	Lmaj promast	ABCG2 inh	RAM network inh
COc1ccc(-n2c(COc3ccccc3)nnc2SCc2ccc(C#N)cc2)cc1	2.5	15.0	99.8*	8.9	5.3
CCOC(=O)c1ccc(NC(=O)CSc2nnc(CNC(=O)c3c(F)cccc3Cl)o2)cc1	0.8	-8.1	-5.2	4.0	6.0
O=C(Nc1ccccc1)NC1CCN(Cc2ccccc2)CC1	0.8	-9.8	28.9	2.6	0.0
CCOc1ccc2c(c1)C(N(CCN1CCOCC1)C(=S)Nc1ccccc1OC)CC(C)(C)O2 (stereo not drawn)	3.4	12.8	58.5*	0.5	2.7
Cc1ccc(S(=O)(=O)NCCC2(C(C)C)CCOC(C)(C)C2)cc1 (stereo not drawn)	1.2	12.7	95.2*	4.2	0.3
C=CCN1C(=O)/C(=C/c2cccs2)S/C1=N\S(=O)(=O)c1ccc(F)cc1	0.6	-10.0	-4.8	1.0	10.6*
COc1ccc(CC(=O)Nc2nnc(SCC(=O)NCc3ccco3)s2)cc1OC	0.2	-12.1	-8.3	1.6	5.6
CCOc1ccc(NC(=O)CCC(=O)NNS(=O)(=O)c2ccccc2[N+](=O)[O-])cc1	0.5	-6.1	-4.9	0.8	2.9
Cc1cccc(NC(=S)NCCSc2ccc(Cl)cc2)c1	-1.7	80.6*	15.7	7.2	8.6*
Cn1[nH]c(CSc2ccc(Cl)cc2)cc1=O	0.5	-9.2	-5.2	1.9	-0.8
CCOC(=O)N1CCN(CCC(=O)Nc2ccc(OC(F)(F)F)cc2)CC1	0.8	-8.1	91.6*	63.5	-0.9
O=C(CN1CCN(c2ccccn2)CC1)Nc1ccc(Oc2ccccc2)cc1	0.4	8.3	90.2*	3.5	0.4
O=C(CCNC(=O)c1ccccc1)OCC(=O)c1ccccc1	0.6	-12.2	-4.6	2.8	-0.7
COc1ccc(OC)c(NC(=O)CN(C)CC(=O)Nc2ccccc2Br)c1	2.2	-2.9	-2.1	11.2	0.7
COc1ccc(-c2nc(NC(=O)c3ccc(OCC(=O)Nc4ccc(F)cc4)c(OC)c3)sc2C)cc1	-0.7	8.9	69.0*	-5.8	2.6
Oc1c(N=NC(=S)Nc2ccccc2F)c2ccccc2n1Cc1ccccc1F	0.3	-11.4	95.7*	0.6	4.2
CCC(c1nnnn1Cc1cccs1)N1CCN(c2nc3ccccc3s2)CC1 (stereo not drawn)	5.3	49.4	28.7	22.6	0.9
O=[N+]([O-])c1cc(S(=O)(=O)NCCCN2CCOCC2)ccc1Cl	0.2	-8.8	98.7*	-7.3	2.8
COc1ccc(-c2ccc(-c3noc(-c4ccccc4OC)n3)c(OC)n2)cc1	0.0	-1.0	17.9	0.7	4.3
Clc1ccc(N=c2ssnc2Cl)nc1	0.9	68.5*	-9.6	2.9	-1.2
CCOC(=O)C(=O)c1csc(NC(=O)COc2ccc(N(C)S(=O)(=O)c3ccc(F)cc3)cc2)n1	0.7	4.3	-10.5	7.4	4.6
COc1ccc(Br)cc1C(=O)Nc1cccc(NC(=O)c2ccco2)c1	-0.9	10.0	-7.9	6.6	5.6
O=C(CSc1nc2cc(Cl)ccc2s1)Nc1cccc(S(=O)(=O)N2CCOCC2)c1	-0.1	4.2	22.1	-2.0	7.5
O=C(c1cnn2c(C(F)F)cc(C3CC3)nc12)N1CCCC1	0.1	-2.6	-3.6	0.3	-0.9
CC(C)(C)c1ccc(Cn2cnc(-c3ccc([N+](=O)[O-])cc3)c2)cc1	1.5	19.3	89.4*	15.8	-0.4
SMILES	ABCB1 block	WT yeast gro inh	Lmaj promast	ABCG2 inh	RAM network inh
Cc1ccc(-c2csc(NC(=O)CSc3nc4ccccc4o3)n2)cc1	-0.5	22.5	81.4*	-2.6	1.9
C/C(N)=C(/C#N)C(=O)COC(=O)c1ccccc1Oc1ccccc1	1.0	0.6	29.0	13.2	2.6
CCOC(=O)c1ccc(NC(=O)Cn2nnc(-c3ccccc3F)n2)cc1	-0.5	20.2	60.9*	-1.0	-0.4
Clc1ccc(-c2cnc3n2CCC3)cc1	0.2	1.3	-5.0	2.3	1.6
CCN(CC)S(=O)(=O)c1ccc(NC(=O)C2CCCN(C(=O)c3ccc(Cl)cc3)C2)cc1 (stereo not drawn)	1.4	-8.8	97.0*	0.9	2.4
O=C(CSc1nc2ccccc2s1)Nc1ccc(Cl)c(S(=O)(=O)N2CCOCC2)c1	-0.4	33.6	6.3	-1.4	9.9*
COc1ccc(Nc2cc(Cl)nc(N)n2)cc1OC	0.9	-10.2	-1.3	9.7	2.7
O=C(CSc1nc(C2CCCCC2)nc2ccccc12)NCc1ccc2c(c1)OCO2	.	-20.6	53.0*	-0.1	1.3
